These results are taken from PubChem BioAssay AID743257 (The Scripps Research Institute Molecular Screening Center, 2014).

Structures are written as SMILES. Screen size: about 2,900 compounds; about 1,900 (66%) were called active. The set was probably picked from earlier hits. A selection follows. Unmarked numbers belong to inactive results.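 How the source made its calls: active means mean inhibition across replicates above the hit cutoff set in the primary screen (cut at about 8.5% in these data); inactive means the rest.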

For the assay, the target named is Disintegrin and metalloproteinase domain-containing protein 17 (Homo sapiens) (UniProt P78536). Briefly: inhibition of human ADAM17 protease activity – biochemical, QFRET peptide cleavage, confirmation (AID 743257).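 Further: 0% = DMSO wells and 100% = marimastat wells.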 The settings on record: recombinant ADAM17, EDANS/DABCYL QFRET peptide cleavage; at 6.95 µM; hits give high values. In outline: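 Assay system: human ADAM17 protease with quenched FRET peptide substrate / Buffer or medium: 50 mM HEPES buffer, pH 7.5, with 0.01% Brij / Schedule: 30 min preincubation, 3 h reaction / Technique: fluorescence at ex 359 nm, em 460 nm / Read-out: percent inhibition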
Chain of Disintegrin and metalloproteinase domain-containing protein 17 (Homo sapiens) (P78536 215-824 limits assumed): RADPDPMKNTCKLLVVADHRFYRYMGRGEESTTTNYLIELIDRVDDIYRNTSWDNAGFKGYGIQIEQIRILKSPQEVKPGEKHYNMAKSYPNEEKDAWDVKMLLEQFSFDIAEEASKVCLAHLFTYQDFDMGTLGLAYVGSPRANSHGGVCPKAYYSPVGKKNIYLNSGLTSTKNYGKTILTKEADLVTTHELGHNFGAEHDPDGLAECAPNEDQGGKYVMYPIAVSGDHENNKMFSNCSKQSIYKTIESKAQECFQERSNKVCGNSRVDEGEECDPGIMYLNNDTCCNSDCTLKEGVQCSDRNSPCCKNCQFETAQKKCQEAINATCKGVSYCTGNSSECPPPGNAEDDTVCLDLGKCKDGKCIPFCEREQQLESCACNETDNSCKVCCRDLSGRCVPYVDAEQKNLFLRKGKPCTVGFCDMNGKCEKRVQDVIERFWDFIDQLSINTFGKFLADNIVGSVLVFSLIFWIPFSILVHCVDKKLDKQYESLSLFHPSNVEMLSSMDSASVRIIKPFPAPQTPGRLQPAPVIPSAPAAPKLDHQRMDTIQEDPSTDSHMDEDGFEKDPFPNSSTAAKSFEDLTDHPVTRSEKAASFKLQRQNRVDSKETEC
Take `N#C/C(=C/c1ccc(N2CCCCC2)o1)C(=O)NCCc1c[nH]c2ccccc12`: the inhibition was 10.2% (active). On to `CC(C)(C)N1C(=O)[C@H]2[C@@H](c3ccc(Br)cc3)N3C(=O)N(c4cccc(Cl)c4)C(=O)[C@@]3(C)[C@H]2C1=O`, for which the inhibition is 12.8% (active). With `CC(C)C(=O)Nc1cccc(NC(=S)NC(=O)C(c2ccccc2)c2ccccc2)c1`, the inhibition is 17.6% (active). As for `CCOc1ccccc1C1CC(c2cccc(NS(C)(=O)=O)c2)=NN1C(=O)c1ccccc1` (stereo not given), the inhibition was 3.69%.

As to `CCOC(=O)c1c(Cc2ccc(Cl)cc2)c[nH]c1C`, the inhibition is 9.85% (active). The same measure for `COCCNC(=O)C(c1ccc(C)o1)N(Cc1ccccc1)C(=O)Cn1nnc2ccccc21` (stereo not given): 1.74%. Consider `COc1ccc(S(=O)(=O)N2CCN(C(C)C(=O)Nc3ccc(C(C)C)cc3)CC2)cc1` (stereo not given), for which the inhibition is 10.8% (active). Turning to `CCOC(=O)c1cccc(NC(=O)CN(C)S(=O)(=O)c2ccc(-c3cocn3)s2)c1`, the inhibition is 6.09%.

Consider `C#CCN(C[C@H]1[C@H](OC(=O)NC2CCCC2)[C@H](OC(=O)NC2CCCC2)C[C@H]2C(=O)N(c3ccccc3)C(=O)[C@@H]12)S(=O)(=O)c1ccc(C)cc1`, for which the inhibition was 8.59%. `O=C(c1ccccc1)N1CCN(c2ccc([N+](=O)[O-])c(NCc3ccco3)c2)CC1`: the inhibition is 9.37% (active). As for `CCc1cccc(NC(=O)COC(=O)C2CCN(c3ccc(C(F)(F)F)cn3)CC2)c1`, the inhibition was 16.5% (active). As to `CCCCCC(=O)N1C[C@H](O)[C@@H](n2cc(COC(=O)c3ccccc3)nn2)C[C@@H]1c1ccc(C)cc1`, the inhibition was 13.5% (active). With `O=C1[C@H]2[C@@H](c3ccc(C(F)(F)F)cc3)N[C@]3(CCCN(Cc4ccc(Br)cc4)C3=O)[C@H]2C(=O)N1Cc1ccccc1`, the inhibition is 19.6% (active). The same measure for `COc1ccccc1C(=O)NCC(=O)OCC(=O)NNC(=O)c1ccc(Br)cc1`: 3.39%. Take `COc1ccc(-c2ccc(CN3C(CC(C)C)C(=O)N(Cc4cn(CC5CCCCC5)nn4)CCS3(=O)=O)cc2)cc1` (stereo not given): the inhibition is 13.1% (active). Under `CC(C)(C)OC(=O)CNC(=O)c1[nH]cnc1C(=O)N[C@@H](Cc1ccccc1)C(=O)OCc1ccccc1` stands 20.1% (active). In the case of `O=C(COC(=O)c1ccccc1)Nc1ccccc1Sc1ccccc1`, the inhibition was 10.7% (active). `COc1cc(C2CC(=O)N3CN(Cc4ccccc4)CSC3=C2C#N)ccc1OCc1ccccc1` (stereo not given): the inhibition was 15.8% (active).

Regarding `O=C(CSCc1ccc(Br)cc1)Nc1ccc(S(=O)(=O)N2CCCCCC2)cc1`, the inhibition is 12.6% (active). The same measure for `COc1cc(/C=N/n2c(C)n[nH]c2=S)ccc1OCc1ccccc1`: 0.43%; for `C=CC(COCc1ccccc1)N(CC(=O)OC)S(=O)(=O)c1cc(Br)ccc1OC` (stereo not given): 10.1% (active). The same measure for `NS(=O)(=O)c1ccc(NC(=O)COC(=O)C2(c3ccc(F)cc3)CCCC2)cc1`: 14.4% (active); for `COc1ccc(S(=O)(=O)N2CCCCC2)cc1Br`: 10.9% (active). For the compound `Cc1ccc(S(=O)(=O)NCCSc2ccccc2)cc1[N+](=O)[O-]`, the inhibition was 7.81%. Consider `COc1cc(NC(=O)CCS(=O)(=O)c2ccc3c(c2)oc(=O)n3C)cc(OC)c1`, for which the inhibition was 6.47%.

In the case of `COc1ccc(Cl)cc1NC(=O)COC(=O)C(CC(C)C)N1C(=O)C2CC=CCC2C1=O` (stereo not given), the inhibition is 9.46% (active). The same measure for `COc1ccc(CC(=O)c2ccc(O)cc2O)cc1OC`: 1.45%; for `CC(=O)Nc1ccc(S(=O)(=O)Oc2ccc(Br)cc2C(=S)N2CCOCC2)cc1`: 9.82% (active). For the compound `C=CCC[C@@H](Cc1ccc(F)cc1)C(=O)OC[C@H](Cc1c[nH]c2ccccc12)NC(=O)[C@@H](CC=C)CC(=O)N(CCO)Cc1ccccc1`, the inhibition was 16.9% (active). Turning to `Cc1ccccc1C(=O)Nc1ccccc1Sc1ccccc1`, the inhibition is 8.42%.
